Experiments:
EF1α promoter = assay: iRFP expression from the EF1α promoter in HEK cells with ligand; format: cell-based; conditions: 1µM of procaterol or 2 µM of epinephrine vs DMEM
Summary of the method: (§1)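 HEK293 cultured at 37 °C, 5% CO2 in DMEM were seeded at 50 000 cells/well 24 h before transfection. Transfection used 400 ng reporter-containing DNA with Lipofectamine 2000 (3.75 µl per 1 µg DNA). Four hours later, medium was swapped for fresh medium with or without ligand.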

CMV promoter = assay: iRFP expression from the CMV promoter in HEK cells with ligand; format: cell-based; conditions: 1µM of procaterol or 2 µM of epinephrine vs DMEM
Summary of the method: as §1

[1] = biological target: β2AR^∆C::V2R^∆N::H^mut / β-arrestin::N^mut (Homo sapiens, UniProt P07550); assay: GPCR/β-arrestin interaction rewired via TCS; format: cell-based
NarX/NarL = format: cell-based
Summary of the method: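 HEK293 (37 °C, 5% CO2, DMEM) seeded at 50 000 cells/well 24 h before Lipofectamine 2000 transfection with 400 ng DNA, including NarL and a NarL-inducible Cerulean reporter. After 4 h, medium was replaced with fresh medium ± ligand. At 48 h, cells were Accutase-detached for flow cytometry. Total intensity (mean Cerulean of reporter-positive cells × positive fraction) was normalised to mCherry transfection-control total intensity.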

FKBP/FRB^T2098L = FKBP/FRB^T2098L (Homo sapiens, UniProt P42345+P62942, T2098L); format: cell-based; conditions: high ligand concentration, Fig. 3a conditions 11 and 12
Sequence of FKBP/FRB^T2098L (P62942 whole entry): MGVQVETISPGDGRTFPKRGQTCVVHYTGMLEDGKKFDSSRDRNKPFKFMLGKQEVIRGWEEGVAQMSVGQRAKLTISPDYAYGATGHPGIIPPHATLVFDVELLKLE
Sequence of FKBP/FRB^T2098L (P42345 2012-2144 T2098L limits assumed): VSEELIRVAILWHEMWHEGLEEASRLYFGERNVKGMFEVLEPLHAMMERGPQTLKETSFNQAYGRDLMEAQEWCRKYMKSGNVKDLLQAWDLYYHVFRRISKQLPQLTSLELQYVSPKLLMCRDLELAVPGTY

FKBP/FRB = conditions: read-out: EC50 (published value); cited from earlier work

EC50 [1] | dynamic range of ligand-induced signaling (FKBP/FRB^T2098L) | SMILES | effect on EF1α promoter (EF1α promoter) | induction of the CMV promoter (CMV promoter) | effect on signaling via NarX/NarL system (NarX/NarL; procaterol, Fig. 4b conditions 2 and 3) | effect on wild-type NarX/NarL signaling (NarX/NarL; A/C, Fig. 3a conditions 2 and 3) | EC50 (FKBP/FRB)
– | – | CNC[C@H](O)c1ccc(O)c(O)c1 [Epinephrine] | not affected | factor of two | – | – | –
5 nM | – | CCC(NC(C)C)C(O)c1ccc(O)c2[nH]c(=O)ccc12 (stereo not drawn) [Procaterol] | not affected | factor of two | did not affect | – | –
– | above 3 orders of magnitude | CO[C@H]1[C@@H](O)[C@H](C)C[C@H](C)/C=C/C=C/C=C(\C)[C@@H](c2c[nH]c3c(C)cccc23)C[C@@H]2CC[C@@H](C)[C@@](O)(O2)C(=O)C(=O)N2CCCC[C@H]2C(=O)O[C@H]([C@H](C)C[C@@H]2CC[C@@H](O)[C@H](OC)C2)C[C@H](O)[C@H](C)/C=C(\C)[C@H]1O [A/C, C16-(S)-7-methylindolerapamycin] | – | – | – | did not affect | 10 nM
